{"source": "paper PMC6726563", "about": "(Structure (London, England : 1993), 2019)", "key": {"[1]": {"biological_target": "native integrins expressed on U87MG (human (endogenous in U87MG))", "test": "flow cytometry on cells"}, "[2]": {"biological_target": "recombinant integrin αVβ3 stably expressed on K562 cells (UniProt P06756)", "test": "flow cytometry on cells"}, "[3]": {"biological_target": "native integrin α5β1 on K562 cells (human (endogenous in K562)) (UniProt P08648)", "sequence (P08648 42-1049, chain 1 of 2)": "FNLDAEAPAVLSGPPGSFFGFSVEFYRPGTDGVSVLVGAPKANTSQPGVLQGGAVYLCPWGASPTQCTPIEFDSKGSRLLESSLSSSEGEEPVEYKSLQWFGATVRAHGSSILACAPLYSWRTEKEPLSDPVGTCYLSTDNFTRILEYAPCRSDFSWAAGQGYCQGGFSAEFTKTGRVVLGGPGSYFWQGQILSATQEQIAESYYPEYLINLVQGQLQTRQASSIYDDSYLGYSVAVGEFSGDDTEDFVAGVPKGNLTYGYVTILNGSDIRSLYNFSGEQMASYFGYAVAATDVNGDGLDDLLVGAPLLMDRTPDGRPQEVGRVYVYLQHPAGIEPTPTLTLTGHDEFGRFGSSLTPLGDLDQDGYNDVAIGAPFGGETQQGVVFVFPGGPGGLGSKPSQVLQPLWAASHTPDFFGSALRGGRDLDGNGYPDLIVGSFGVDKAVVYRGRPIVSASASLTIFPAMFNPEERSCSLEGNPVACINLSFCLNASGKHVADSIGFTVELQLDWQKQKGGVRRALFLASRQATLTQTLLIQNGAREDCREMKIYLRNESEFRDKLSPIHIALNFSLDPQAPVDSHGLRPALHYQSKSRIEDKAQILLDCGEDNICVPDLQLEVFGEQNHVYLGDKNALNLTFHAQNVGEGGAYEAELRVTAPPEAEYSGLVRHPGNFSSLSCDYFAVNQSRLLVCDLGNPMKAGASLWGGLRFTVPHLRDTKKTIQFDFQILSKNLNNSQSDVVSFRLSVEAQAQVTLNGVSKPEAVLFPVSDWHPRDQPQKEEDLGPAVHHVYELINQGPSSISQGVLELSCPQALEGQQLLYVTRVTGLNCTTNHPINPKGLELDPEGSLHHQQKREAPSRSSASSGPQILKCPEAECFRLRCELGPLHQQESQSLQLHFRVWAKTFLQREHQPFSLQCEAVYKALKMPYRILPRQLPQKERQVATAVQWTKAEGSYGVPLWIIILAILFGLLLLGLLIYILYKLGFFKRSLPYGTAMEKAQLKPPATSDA", "sequence (P05556 21-798, chain 2 of 2, further chain)": "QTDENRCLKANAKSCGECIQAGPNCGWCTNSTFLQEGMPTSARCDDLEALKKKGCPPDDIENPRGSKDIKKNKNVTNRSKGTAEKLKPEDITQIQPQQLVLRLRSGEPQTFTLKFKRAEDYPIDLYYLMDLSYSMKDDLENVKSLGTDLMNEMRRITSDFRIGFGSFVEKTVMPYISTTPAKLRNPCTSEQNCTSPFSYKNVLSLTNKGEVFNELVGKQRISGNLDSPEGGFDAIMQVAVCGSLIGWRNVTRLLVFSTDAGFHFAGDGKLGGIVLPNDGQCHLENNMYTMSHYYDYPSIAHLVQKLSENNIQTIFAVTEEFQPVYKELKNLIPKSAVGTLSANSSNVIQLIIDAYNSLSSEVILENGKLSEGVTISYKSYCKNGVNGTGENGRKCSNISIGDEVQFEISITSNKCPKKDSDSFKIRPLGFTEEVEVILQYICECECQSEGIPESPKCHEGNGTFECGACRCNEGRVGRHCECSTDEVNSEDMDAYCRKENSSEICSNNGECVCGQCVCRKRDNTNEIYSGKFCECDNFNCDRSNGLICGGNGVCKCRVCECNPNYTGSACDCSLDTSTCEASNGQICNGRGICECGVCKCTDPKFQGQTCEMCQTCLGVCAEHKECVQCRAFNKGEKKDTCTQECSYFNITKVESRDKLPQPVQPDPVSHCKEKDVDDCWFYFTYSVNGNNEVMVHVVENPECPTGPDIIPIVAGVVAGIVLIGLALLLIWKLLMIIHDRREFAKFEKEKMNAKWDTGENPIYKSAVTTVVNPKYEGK", "test": "flow cytometry on cells"}, "[4]": {"biological_target": "αVβ3** double mutant (β3-M180A and β3-R214G) transiently expressed on HEK293T cells (UniProt P06756)", "test": "flow cytometry on cells"}, "α5β1": {"test_system": "α5β1", "details": "ref Kimura et al., 2009a; cited from earlier work"}, "Human αVβ3 ectodomain": {"test_system": "Human αVβ3 ectodomain", "test": "Crystal structure of knottin bound to αVβ3 ectodomain", "details": "Mn2+", "outline": "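Human αVβ3 ectodomain was expressed in insect cells and crystallized at 4 °C by hanging-drop vapor diffusion. Test compound (5 mM) was soaked into the crystals in well solution with 1 mM Mn2+ for 2–3 weeks. Crystals were harvested in 12% PEG 3500, 100 mM sodium acetate pH 4.5, 800 mM NaCl, 2 mM Mn2+ and 5 mM test compound. They were cryoprotected stepwise to 24% glycerol and flash frozen. Phases came from molecular replacement.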"}, "αVβ3 [5]": {"test_system": "αVβ3", "details": "ref Kimura et al., 2009a; cited from earlier work"}, "integrins αVβ3 and α5β1": {"test_system": "integrins αVβ3 and α5β1", "test": "Integrin selectivity of knottins", "assay_type": "binding"}, "[6]": {"test_system": "patients with glioblastoma", "details": "ref Mason, 2015, cited from earlier work"}, "αVβ3 [7]": {"test_system": "αVβ3", "details": "ref Van Agthoven et al., 2014; Xiong et al., 2002; cited from earlier work"}, "αVβ3 [8]": {"test_system": "αVβ3", "details": "ref Reynolds et al., 2009; cited from earlier work"}}}
{"substance": "2.5D-Fc fusion protein", "values": [{"measurement": "Kd", "setting": "[1]", "value": 1.7, "unit": "nM"}, {"measurement": "Kd", "setting": "[2]", "value": 1.4, "unit": "nM"}]}
{"substance": "2.5F-Fc fusion protein", "values": [{"measurement": "Kd", "setting": "[3]", "value": 9.2, "unit": "nM"}, {"measurement": "Kd", "setting": "[1]", "value": 5.9, "unit": "nM"}, {"measurement": "Kd", "setting": "[2]", "value": 6.9, "unit": "nM"}]}
{"substance": "Alexa-647-labeled knottin 2.5D (designed binder)", "values": [{"measurement": "percent of binding to wt-αVβ3", "setting": "[4]", "value": 28, "unit": "%"}]}
{"substance": "RP^5RGDNP^10P (disulfide) [2.5F]", "values": [{"measurement": "affinity to α5β1 (in words)", "setting": "α5β1", "value": "nanomolar affinity"}, {"measurement": "agonist character inferred from βA domain conformational change", "setting": "Human αVβ3 ectodomain", "value": "partial agonists"}, {"measurement": "affinity to αVβ3 (in words)", "setting": "αVβ3 [5]", "value": "nanomolar affinity"}, {"measurement": "integrin selectivity (in words)", "setting": "integrins αVβ3 and α5β1", "value": "binds both αVβ3 and α5β1"}]}
{"substance": "cilengitide: partial agonist targeting αVβ3", "values": [{"measurement": "pharmacokinetics (in words)", "setting": "[6]; likely related to failure in glioblastoma", "value": "unfavorable pharmacokinetics"}, {"measurement": "survival of patients (in words)", "setting": "[6]; primary targeting of αVβ3", "value": "failed to prolong survival of patients with glioblastoma"}, {"measurement": "agonist/antagonist character at αVβ3", "setting": "αVβ3 [7]", "value": "partial agonist"}, {"measurement": "agonist-like behavior (in words)", "setting": "αVβ3 [8]", "value": "agonist-like behavior"}]}
{"substance": "QG^5RGDWA^10P (disulfide) [2.5D]", "values": [{"measurement": "agonist character inferred from βA domain conformational change", "setting": "Human αVβ3 ectodomain", "value": "partial agonists"}, {"measurement": "affinity to αVβ3 (in words)", "setting": "αVβ3 [5]", "value": "nanomolar affinity"}, {"measurement": "integrin selectivity (in words)", "setting": "integrins αVβ3 and α5β1", "value": "αVβ3-specific"}]}
{"substance": "Alexa-647-labeled knottin 2.5F (designed binder)", "values": [{"measurement": "percent of binding to wt-αVβ3", "setting": "[4]", "value": 85, "unit": "%"}]}
